ChEMBL document CHEMBL4402601, “Discovery of a Silicon-Containing Pan-Genotype Hepatitis C Virus NS5A Inhibitor” (J Med Chem, 2020)
pEC50: −log10 of the molar value.

Key:
[1] = Drug distribution in mouse liver at 10 mg/kg, po incubated for 24 hrs by UPLC-MS/MS analysis; format: ADME, organism-based; details: read-out: Drug uptake
How it was run: (§1)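 Oral dosing in mice and rats; compound measured in plasma and liver by UPLC-MS/MS at each time point, n = 3 (mean ± SD). LPR is mean liver concentration divided by mean plasma concentration.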

[2] = Volume of distribution in mouse at 2 mg/kg, iv by UPLC-MS/MS analysis; format: ADME, organism-based; details: in vivo
How it was run: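 Mice fasted overnight, given a single 2 mg/kg iv dose. Vehicle was the oral formulation (2:2:96 alcohol:Tween 80:glucose injection) diluted 2.5-fold with 10% glucose injection. Plasma concentrations measured by UPLC-MS/MS.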

Hepatitis C virus [3] = assay: Resistance index, ratio of EC50 for Hepatitis C virus subtype 1b Con1 subgenomic replicon expressing NS5A L31V mutant infected in human HuH7 cells to EC50 for Hepatitis C virus subtype 1b Con1 subgenomic replicon expressing NS5A infected in human HuH7 cells; format: functional, Hepacivirus hominis
[4] = AUClast in mouse at 2 mg/kg, iv by UPLC-MS/MS analysis; format: ADME, organism-based; details: in vivo
How it was run: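 Overnight-fasted mice dosed iv once at 2 mg/kg. Vehicle was 2:2:96 (v/v) alcohol : Tween 80 : glucose injection diluted 2.5 times with 10% glucose injection. Plasma concentration measured by UPLC-MS/MS.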

Hepatitis C virus [5] = assay: Resistance index, ratio of EC50 for Hepatitis C virus subtype 1a H77 subgenomic replicon expressing NS5A Q30E mutant infected in human HuH7 cells to EC50 for Hepatitis C virus subtype 1a H77 subgenomic replicon expressing NS5A infected in human HuH7 cells; format: functional, Hepacivirus hominis
[6] = Ratio of drug distribution in rat liver to drug distribution in rat plasma measured after 3 hrs by UPLC-MS/MS analysis; format: ADME, cell-free; how it was run: as §1
[7] = Oral bioavailability in mouse at 10 mg/kg by UPLC-MS/MS analysis; format: ADME, organism-based; details: in vivo
How it was run: (§2)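 Overnight-fasted mice given a single 10 mg/kg oral dose in 2:2:96 (v/v) alcohol : Tween 80 : glucose injection. Plasma levels by UPLC-MS/MS. Bioavailability derived against a 2 mg/kg iv arm using the same formulation diluted 2.5 times with 10% glucose injection.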

Hepatitis C virus [8] = assay: Antiviral activity against Hepatitis C virus subtype 4a subgenomic replicon expressing NS5A infected in human HuH7 cells assessed as reduction in viral replication incubated for 3 days by luciferase reporter gene assay; format: functional, organism-based, Hepacivirus hominis; details: Huh-7, 72 h
[9] = Drug distribution in mouse liver at 10 mg/kg, po incubated for 0.5 hrs by UPLC-MS/MS analysis; format: ADME, organism-based; details: read-out: Drug uptake; how it was run: as §1
Hepatitis C virus [10] = assay: Antiviral activity against Hepatitis C virus subtype 6a subgenomic replicon expressing NS5A infected in human HuH7 cells assessed as reduction in viral replication incubated for 3 days by luciferase reporter gene assay; format: functional, organism-based, Hepacivirus hominis; details: Huh-7, 72 h
How it was run: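 HCV replicon cell assay; inhibition of replication read as decrease in luciferase signal. Percent inhibition computed at each compound concentration; EC50 (pM) from nonlinear regression fit to a 4-parameter logistic equation. Values are means of triplicate wells, with each experiment run at least twice.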

[11] = Drug distribution in rat plasma at 10 mg/kg, po incubated for 0.5 hrs by UPLC-MS/MS analysis; format: ADME, organism-based; how it was run: as §1
[12] = Ratio of drug distribution in mouse liver to drug distribution in mouse plasma measured after 3 hrs by UPLC-MS/MS analysis; format: ADME, cell-free; how it was run: as §1
[13] = Drug distribution in mouse plasma at 10 mg/kg, po incubated for 24 hrs by UPLC-MS/MS analysis; format: ADME, organism-based; how it was run: as §1
[14] = Ratio of drug distribution in rat liver to drug distribution in rat plasma measured after 8 hrs by UPLC-MS/MS analysis; format: ADME, cell-free; how it was run: as §1
[15] = AUClast in mouse at 10 mg/kg, po by UPLC-MS/MS analysis; format: ADME, organism-based; details: in vivo; how it was run: as §2
Hepatitis C virus [16] = assay: Antiviral activity against Hepatitis C virus subtype 1a H77 subgenomic replicon expressing NS5A L31V mutant infected in human HuH7 cells assessed as reduction in viral replication incubated for 3 days by luciferase reporter gene assay; format: functional, organism-based, Hepacivirus hominis; details: subtype 1a H77, Huh-7, 72 h
How it was run: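 NS5A resistance-associated variants introduced into GT1a-H77 or GT1b-Con1 replicons. In transient assays, each variant replicon was electroporated into a Huh-7-derived cell line. Inhibition measured as drop in luciferase signal. Percent inhibition computed per concentration; EC50 from 4-parameter logistic nonlinear fit. Fold resistance is variant EC50 relative to the matching reference replicon.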

[17] = MRT in dog at 5 mg/kg, po by UPLC-MS/MS analysis; format: ADME, organism-based, Canis lupus familiaris; details: in vivo

Compound: COC(=O)N[C@H](C(=O)N1CCC[C@H]1C(=O)Nc1ccc([C@@H]2CC[C@@H](c3ccc(NC(=O)[C@@H]4CCCN4C(=O)[C@@H](NC(=O)OC)[C@@H](C)OC)cc3)N2c2cc(F)c(N3CC[Si](C)(C)CC3)c(F)c2)cc1)[C@@H](C)OC
- concentration at 24 h [1]: 625 ng/g
- Vd [2]: 1.56 L/kg
- Ratio EC50 (Hepatitis C virus [3]): 2.3
- AUClast [4]: 17863 ng/hr.ml
- Ratio EC50 (Hepatitis C virus [5]): 175
- Kp at 3 h [6]: 5.2
- bioavailability [7]: 7.2%
- pEC50 (Hepatitis C virus [8]): 12.48
- concentration at 0.5 h [9]: 436 ng/g
- pEC50 (Hepatitis C virus [10]): 10.77
- concentration at 0.5 h [11]: 40.9 ng/mL
- Kp at 3 h [12]: 24.6
- concentration at 24 h [13]: 58.6 ng/mL
- Kp at 8 h [14]: 10.7
- AUClast [15]: 6446 ng/hr.ml
- pEC50 (Hepatitis C virus [16]): 10.57
- MRT [17]: 17.5 h
